Here are results for 38 compounds from ChEMBL document CHEMBL4513216, “Probing the Open Global Health Chemical Diversity Library for Multistage-Active Starting Points for Next-Generation Antimalarials” (ACS Infect Dis, 2020).

Structures are written as SMILES.

This data set can be described thus: Toxicity liver stage against HepG2, at 10uM. It counts as cell-based. Set-up: test concentration 10 uM, cell line HepG2-A16-CD81EGFP. Particulars: human, HepG2-A16-CD81EGFP cells; read-out: INHIBITION
The essentials:
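Uninfected HepG2-A16-CD81EGFP cells, 3 × 10^3 per well, 1536-well, plated on prespotted compound at 10 μM final, parasite-free screening media added to match infected plates; puromycin 10 μM positive, DMSO 0.5% negative; run in parallel with 48 h PbLuc assay at 37 °C, 5% CO2; viability by CellTiter-Glo luminescence, normalized to controls.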
For the compound `COC[C@]12COC[C@H]1CN(Cc1cccnc1OC)C2`, the cytotoxicity at 10 µM was -9.83%.
The same measure for `COCC(=O)N1CCCC(C(=O)c2cnn(-c3ccc(F)cc3)c2N)C1` (stereo not drawn): 9.71%.
For `CC(C)N1CCC(Cc2cncc(-c3ccccc3C(=O)O)n2)C1` (stereo not drawn), the cytotoxicity at 10 µM is -10%.
The same measure for `CC(=O)N1CCCCC1c1nc(C)cc(-c2ccccc2C(=O)O)n1` (stereo not drawn): -12.8%; for `Cc1nc(C2CCN(C(=O)c3ccnn3C)CC2)c2sccn12`: -10.7%.
Next, `Cc1cccnc1CN1CCC2(CC(Nc3ccncn3)C2)C1` (stereo not drawn): -6.36%; `CN(c1ccncn1)C1CC2(CCN(C(=O)c3cccn3C)C2)C1` (stereo not drawn): -8.05%; `CC(C)N1CCC(c2cc(C(F)(F)F)n3ccnc3n2)CC1`: -16.2%.
Next, `C[C@]1(O)CN(Cc2ccc(C(=O)O)cc2)CC[C@@H]1Oc1cccc(F)c1`: -6.66%.
Consider `CC(C)NC(=O)CN(C)C(=O)c1c(Cl)c2ccccc2n1C`, for which the cytotoxicity at 10 µM was determined as 5.26%.
Next, `Cc1n[nH]c(C2CN(C(=O)c3ccoc3C)CCO2)n1` (stereo not drawn): -22.4%; `Cc1cccc(C)c1CNC1(CCO)CCOCC1`: 1.93%.
Next, `Fc1ccc(-c2ccc(CNC3CCc4ncnn4C3)o2)cc1` (stereo not drawn): -7.62%; `CCCS(=O)(=O)CC(=O)N1CCN(CC2CC2)c2ccccc21`: -7.44%; `O=C(CCc1ccsc1)N1CCC(C(=O)O)(c2ccccc2)CC1`: 12.4%.
Take `Cc1cccc(C(C)(C)CNC(=O)CN(C)S(=O)(=O)c2cccnc2)c1`: the cytotoxicity at 10 µM was determined as 7.41%.
Next, `CN(C)c1cccc(CNC(=O)Nc2cc(C#N)ccc2Cl)n1`: 21.6%; `O=C(c1cnc2[nH]c(=O)[nH]c(=O)c2c1)N1CCCC1C1CCCC1` (stereo not drawn): 6.22%; `CC(NC1(CNC(=O)C(C)(C)C#N)CCOCC1)c1ccccc1` (stereo not drawn): 7.35%.
Take `COC(=O)CCN1CCCC1c1cccc2c1OCCO2` (stereo not drawn): the cytotoxicity at 10 µM is 17.7%.
Next, `CC(=O)NCC(=O)N1C[C@@H](C)[C@@]2(CCN(c3ccsc3)C2=O)C1`: -74.7%; `OCCNc1nccc(-c2c[nH]nc2-c2cccnc2)n1`: -8.22%.
The same measure for `O=C(c1cccc(Cl)c1)C1CCCN(c2nnc(C3CCC3)o2)C1` (stereo not drawn): 0.409%.
For the compound `CCC[C@@H]1CN(C(=O)c2c(F)ccc(C)c2Cl)C[C@H]1C(=O)O`, the cytotoxicity at 10 µM is -4.39%.
Next, `CC(C)=CCN1CCN(Cc2nc3ccccc3[nH]2)[C@H]2CS(=O)(=O)C[C@H]21`: -132%; `COC(=O)N1CCCCC1C(=O)N1CCCN(c2ccnc(C)c2)CC1` (stereo not drawn): -3.76%.
Next, `CSc1nccc(NCc2cc3n(n2)CCCN(C(=O)C2CCC2)C3)n1`: -118%; `O=C(O)c1cccc(CC2CCN(c3ncccn3)CC2)c1`: -134%.
The same measure for `Cc1nnc(CN(C)Cc2ccc(C(=O)Nc3sccc3C#N)cc2)o1`: -6.88%.
In the case of `CC(C)NS(=O)(=O)c1cc(C(=O)O)cc(-c2ccc(CN(C)C)cc2)c1`, the cytotoxicity at 10 µM came to 13.3%.
Consider `CCSc1ncc(Cl)c(C(=O)NC(CCSC)C(=O)O)n1` (stereo not drawn), for which the cytotoxicity at 10 µM was -8.91%.
Next, `CCC(NC(=O)c1nn(C)cc1C(=O)O)c1ccccc1` (stereo not drawn): -7.41%.
Regarding `Cc1cccc(OCCCNC(=O)NC(C)c2nncn2C)c1` (stereo not drawn), the cytotoxicity at 10 µM was -7.5%.
The same measure for `O=C(N1CCOCC1)N1CCc2ncc(CN3CCCCC3)n2CC1`: -87.7%; for `NCCCNS(=O)(=O)Cc1ccc(Br)cc1`: -0.447%.
Take `Cc1occc1C(=O)N1C[C@@H]2OCCN(C(C)C)[C@@H]2C1`: the cytotoxicity at 10 µM is -73.4%.
Next, `O=C(c1cscn1)N1CCC2(CN(Cc3nccs3)C2)C1`: -72.6%; `O=C1[C@H]2CN(Cc3ccncc3)C[C@H]2CN1c1ccsc1`: -81.1%.
